Assay results reported in ChEMBL document CHEMBL5214897, “Modular Design of Membrane-Active Antibiotics: From Macromolecular Antimicrobials to Small Scorpionlike Peptidomimetics” (J Med Chem, 2021).
In brackets after ≈: the same amount, converted by molar mass. Activity calls are given as the source filed them. No cut-off for these calls is given here.

Columns and labels:
[1] = system: Staphylococcus aureus; assay: Antibacterial activity against methicillin-resistant Staphylococcus aureus assessed as bacterial growth inhibition incubated for 16 hrs by microplate reader assay; assay type: functional
Outline: (§1)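 Strains grown in TSB at 37 °C for 16 h with shaking, subcultured 6 h to mid-log. 10^6 CFU/mL bacteria mixed 1:1 with compound over 0.75 to 25 μg/mL. Incubated at 37 °C for 16 h; MIC read on a microplate reader.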

[2] = system: Staphylococcus epidermidis; assay: Antibacterial activity against methicillin-resistant Staphylococcus epidermidis assessed as bacterial growth inhibition incubated for 16 hrs by microplate reader assay; assay type: functional; outline: as §1
[3] = system: Enterococcus faecalis; assay: Antibacterial activity against vancomycin-resistant Enterococcus faecalis assessed as bacterial growth inhibition incubated for 16 hrs by microplate reader assay; assay type: functional; outline: as §1
[4] = system: Escherichia coli; assay: Antibacterial activity against Escherichia coli assessed as bacterial growth inhibition incubated for 16 hrs by microplate reader assay; assay type: functional
Outline: (§2)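 Strains E. coli ATCC 25922, K. pneumoniae ATCC 13383, P. aeruginosa ATCC 27853 grown in TSB at 37 °C for 16 h with shaking, subcultured 6 h to mid-log.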

[5] = system: Pseudomonas aeruginosa; assay: Antibacterial activity against Pseudomonas aeruginosa assessed as bacterial growth inhibition incubated for 16 hrs by microplate reader assay; assay type: functional; outline: as §2
[6] = system: Klebsiella pneumoniae; assay: Antibacterial activity against Klebsiella pneumoniae assessed as bacterial growth inhibition incubated for 16 hrs by microplate reader assay; assay type: functional; outline: as §2
[7] = Hemolytic activity in human RBC assessed as hemolysis incubated for 1 hr by microplate reader assay; assay type: toxicity, cell-based, Erythrocyte; conditions: human red blood cells (erythrocytes)
Outline: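 Fresh human erythrocytes washed in 1× PBS (700 g, 10 min), made to 5% suspension, mixed 1:1 with compound (250 to 1.95 µg/mL), 37 °C for 1 h. After centrifugation, supernatant diluted in PBS and A540 read; 2% Triton-100 = 100%, PBS = 0%; HC50 derived from % hemolysis.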

[8] = Therapeutic index, ratio of HC50 for Hemolytic activity in human RBC to MIC for Antibacterial activity against methicillin-resistant Staphylococcus aureus; assay type: toxicity
[9] = system: Staphylococcus aureus; assay: Antibacterial activity in ICR mouse infected with methicillin-resistant Staphylococcus aureus assessed as presence of erythema at 5 mg/ml,sc measured after 48 hrs; assay type: functional, organism-based
Outline: (§3)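 Female ICR mice (16–20 g), anaesthetised and dorsum shaved. Subcutaneous abscess made with 100 μL MRSA at 1×10^8 CFU/mL. After 30 min, 100 μL of compound in sterile PBS (0.5 or 5 mg/mL) injected into the infection site; PBS controls. At 48 h: skin imaged, abscess bacteria plate-counted, H&E histology, IL-6 and TNF-α measured in skin homogenate by ELISA.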

[10] = system: Staphylococcus aureus; assay: Antibacterial activity in ICR mouse infected with methicillin-resistant Staphylococcus aureus assessed as reduction in skin inflammatory cells at 5 mg/ml,sc measured after 48 hrs by H and E staining based analysis; assay type: functional, organism-based; outline: as §3
[11] = system: Staphylococcus aureus; assay: Antibacterial activity in ICR mouse infected with methicillin-resistant Staphylococcus aureus assessed as reduction in TNF-alpha level at 5 mg/ml,sc measured after 48 hrs by ELISA assay; assay type: functional, organism-based; outline: as §3
[12] = system: Staphylococcus aureus; assay: Antibacterial activity in ICR mouse infected with methicillin-resistant Staphylococcus aureus assessed as reduction in IL-6 level at 5 mg/ml,sc measured after 48 hrs by ELISA assay; assay type: functional, organism-based; outline: as §3
[13] = system: Staphylococcus aureus; assay: Antibacterial activity in ICR mouse infected with methicillin-resistant Staphylococcus aureus assessed as reduction in microbial burden at 5 mg/ml,sc measured after 48 hrs; assay type: functional; set-up: scale not given: the % may be the effect or the level left; outline: as §3
[14] = system: Staphylococcus aureus; assay: Antibacterial activity in ICR mouse infected with methicillin-resistant Staphylococcus aureus assessed as reduction in colony growth at 5 mg/ml,sc measured after 48 hrs; assay type: functional; outline: as §3
[15] = Toxicity in ICR mouse infected with methicillin-resistant Staphylococcus aureus assessed as histopathological abnormalities in liver at […],sc measured after 48 hrs by H and E staining based assay; assay type: organism-based; conditions: in vivo
Outline: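 MRSA abscess model in female ICR mice: 100 μL compound in PBS (0.5 or 5 mg/mL) injected subcutaneously at the infection site 30 min after inoculation. Major organs harvested and examined by H&E staining for systemic toxicity.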

SMILES | MIC [1] | MIC [2] | MIC [3] | MIC [4] | MIC [5] | MIC [6] | HC50 at 1 h [7] | selectivity ratio [8] | Activity [9] | Activity [10] | Activity [11] | Activity [12] | Activity [13] | Activity [14] | Activity [15]
CCCCCCCCCCNC(=O)c1cc(NC(=O)CN(C[C@@H](N)CCCCN)C(=O)CC23CC4CC(CC(C4)C2)C3)cc(NC(=O)CN(C[C@@H](N)CCCCN)C(=O)CC23CC4CC(CC(C4)C2)C3)c1 | 2 µg/mL (≈ 2.03 µM) | 9 µg/mL (≈ 9.12 µM) | 2 µg/mL (≈ 2.03 µM) | > 25 µg/mL | > 25 µg/mL | > 25 µg/mL | 125 µg/mL | 62.5 | – | – | – | – | – | – | –
CCCCCCCC(=O)NCCNC(=O)c1cc(NC(=O)CN(C[C@@H](N)CCCCN)C(=O)c2ccc(Cl)cc2)cc(NC(=O)CN(C[C@@H](N)CCCCN)C(=O)c2ccc(Cl)cc2)c1 | > 25 µg/mL | – | – | > 25 µg/mL | – | – | > 250 µg/mL | – | – | – | – | – | – | – | –
CCCCCCCCNC(=O)c1cc(NC(=O)CN(C[C@@H](N)CCCCN)C(=O)CC23CC4CC(CC(C4)C2)C3)cc(NC(=O)CN(C[C@@H](N)CCCCN)C(=O)CC23CC4CC(CC(C4)C2)C3)c1 | 2 µg/mL (≈ 2.09 µM) | 4.5 µg/mL (≈ 4.7 µM) | 4.5 µg/mL (≈ 4.7 µM) | 9 µg/mL (≈ 9.39 µM) | 19 µg/mL (≈ 19.8 µM) | 9 µg/mL (≈ 9.39 µM) | 125 µg/mL | 62.5 | – | – | – | – | – | – | –
CCCCCCCC(=O)NCCNC(=O)c1cc(NC(=O)CN(C[C@@H](N)CCCCN)C(=O)CCCCCCC)cc(NC(=O)CN(C[C@@H](N)CCCCN)C(=O)CCCCCCC)c1 | 4.5 µg/mL (≈ 4.92 µM) | 4.5 µg/mL (≈ 4.92 µM) | 4.5 µg/mL (≈ 4.92 µM) | 4.5 µg/mL (≈ 4.92 µM) | 4.5 µg/mL (≈ 4.92 µM) | > 25 µg/mL | > 250 µg/mL | > 55.5 | – | – | – | – | – | – | –
CCCCCCCCCCCC(=O)NCCNC(=O)c1cc(NC(=O)CN(C[C@@H](N)CCCCN)C(=O)CC23CC4CC(CC(C4)C2)C3)cc(NC(=O)CN(C[C@@H](N)CCCCN)C(=O)CC23CC4CC(CC(C4)C2)C3)c1 | 4.5 µg/mL (≈ 4.2 µM) | 4.5 µg/mL (≈ 4.2 µM) | 4.5 µg/mL (≈ 4.2 µM) | > 25 µg/mL | > 25 µg/mL | > 25 µg/mL | 250 µg/mL | 55.5 | – | – | – | – | – | – | –
CCCCCCCC(=O)NCCNC(=O)c1cc(NC(=O)CN(C[C@@H](N)CCCCN)C(=O)c2cccc(Cl)c2)cc(NC(=O)CN(C[C@@H](N)CCCCN)C(=O)c2cccc(Cl)c2)c1 | > 25 µg/mL | – | – | > 25 µg/mL | – | – | > 250 µg/mL | – | – | – | – | – | – | – | –
CCCCCCCC(=O)NCCNC(=O)c1cc(NC(=O)CN(C[C@@H](N)CCCCN)C(=O)c2ccc(-c3ccccc3)cc2)cc(NC(=O)CN(C[C@@H](N)CCCCN)C(=O)c2ccc(-c3ccccc3)cc2)c1 | 4.5 µg/mL (≈ 4.4 µM) | 4.5 µg/mL (≈ 4.4 µM) | 4.5 µg/mL (≈ 4.4 µM) | 9 µg/mL (≈ 8.79 µM) | 4.5 µg/mL (≈ 4.4 µM) | > 25 µg/mL | > 250 µg/mL | > 55.5 | – | – | – | – | – | – | –
CCCCCCNC(=O)c1cc(NC(=O)CN(C[C@@H](N)CCCCN)C(=O)CC23CC4CC(CC(C4)C2)C3)cc(NC(=O)CN(C[C@@H](N)CCCCN)C(=O)CC23CC4CC(CC(C4)C2)C3)c1 | 2 µg/mL (≈ 2.15 µM) | 2 µg/mL (≈ 2.15 µM) | 2 µg/mL (≈ 2.15 µM) | 9 µg/mL (≈ 9.67 µM) | 4.5 µg/mL (≈ 4.84 µM) | 9 µg/mL (≈ 9.67 µM) | 125 µg/mL | 62.5 | – | – | – | – | – | – | –
CCCCCCCC(=O)NCCNC(=O)c1cc(NC(=O)CN(C[C@@H](N)CCCCN)C(=O)Cc2cccc3ccccc23)cc(NC(=O)CN(C[C@@H](N)CCCCN)C(=O)Cc2cccc3ccccc23)c1 | 9 µg/mL (≈ 9.01 µM) | 9 µg/mL (≈ 9.01 µM) | > 25 µg/mL | 4.5 µg/mL (≈ 4.5 µM) | > 25 µg/mL | 4.5 µg/mL (≈ 4.5 µM) | > 250 µg/mL | > 27.8 | – | – | – | – | – | – | –
CCCCCCCC(=O)NCCNC(=O)c1cc(NC(=O)CN(C[C@@H](N)CCCCN)C(=O)CCCCC)cc(NC(=O)CN(C[C@@H](N)CCCCN)C(=O)CCCCC)c1 | > 25 µg/mL | – | – | > 25 µg/mL | – | – | > 250 µg/mL | – | – | – | – | – | – | – | –
CCCCCCCCCCCC(=O)NCCNC(=O)c1cc(NC(=O)CNC[C@@H](N)CCCCN)cc(NC(=O)CNC[C@@H](N)CCCCN)c1 | > 25 µg/mL | – | – | > 25 µg/mL | – | – | > 250 µg/mL | – | – | – | – | – | – | – | –
CCCCCCCCCC(=O)NCCNC(=O)c1cc(NC(=O)CN(C[C@@H](N)CCCCN)C(=O)CC23CC4CC(CC(C4)C2)C3)cc(NC(=O)CN(C[C@@H](N)CCCCN)C(=O)CC23CC4CC(CC(C4)C2)C3)c1 | 1 µg/mL (≈ 0.958 µM) | 2 µg/mL (≈ 1.92 µM) | 4.5 µg/mL (≈ 4.31 µM) | 19 µg/mL (≈ 18.2 µM) | 2 µg/mL (≈ 1.92 µM) | 4.5 µg/mL (≈ 4.31 µM) | > 250 µg/mL | > 250 | – | – | – | – | – | – | –
CCCCCCCCCCCC(=O)NCCNC(=O)c1cc(NC(=O)CN(C[C@@H](N)CCCCN)C(=O)CCCCCCC)cc(NC(=O)CN(C[C@@H](N)CCCCN)C(=O)CCCCCCC)c1 | 4.5 µg/mL (≈ 4.63 µM) | 9 µg/mL (≈ 9.26 µM) | > 25 µg/mL | > 25 µg/mL | > 25 µg/mL | > 25 µg/mL | > 250 µg/mL | > 55.5 | – | – | – | – | – | – | –
O=C(O)c1cn(C2CC2)c2cc(N3CCNCC3)c(F)cc2c1=O [CIPROFLOXACIN] | 0.24 µg/mL (≈ 0.724 µM) | 0.45 µg/mL (≈ 1.36 µM) | 0.9 µg/mL (≈ 2.72 µM) | – | 0.45 µg/mL (≈ 1.36 µM) | 0.9 µg/mL (≈ 2.72 µM) | – | – | Active | Active | Active | Active | 81.1% | 0.7 log10CFU/ml | Toxic
CCCCCCCC(=O)NCCNC(=O)c1cc(NC(=O)CN(C[C@@H](N)CCCCN)C(=O)CC23CC4CC(CC(C4)C2)C3)cc(NC(=O)CN(C[C@@H](N)CCCCN)C(=O)CC23CC4CC(CC(C4)C2)C3)c1 | 2 µg/mL (≈ 1.97 µM) | 2 µg/mL (≈ 1.97 µM) | 4.5 µg/mL (≈ 4.43 µM) | 4.5 µg/mL (≈ 4.43 µM) | 4.5 µg/mL (≈ 4.43 µM) | 4.5 µg/mL (≈ 4.43 µM) | > 250 µg/mL | > 125 | – | – | – | – | – | – | –
